Data from ChEMBL document CHEMBL4138211, “Regio- and stereoselective synthesis of dispirooxindole-pyrrolocarbazole hybrids via 1,3-dipolar cycloaddition reactions: Cytotoxic activity and SAR studies” (Eur J Med Chem, 2018).
Active and inactive are the calls of the source. The calls are words filed in the database; no cut-off is given here.

How the values were obtained:
MCF7 [1] = experiment: Antiproliferative activity against human MCF7 cells after 48 hrs by MTT assay; format: functional, cell-based; conditions: for IC50: MCF7, 48 h
Summary of the method: (§1)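 Cells grown 1×10⁴/well for 48 h to about 75% confluence. Medium then replaced with fresh medium containing serially diluted compounds, followed by a further 48 h. MTT added for 4 h at 37 °C and formazan dissolved in DMSO for 10 min. OD read at 620 nm. IC50 taken from the viability–concentration survival curve. Three independent experiments, each in triplicate.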

A549 [2] = experiment: Antiproliferative activity against human A549 cells after 48 hrs by MTT assay; format: functional, cell-based; conditions: for IC50: A549, 48 h; summary of the method: as §1
MCF7 [3] = experiment: Induction of apoptosis in human MCF7 cells assessed as cell shrinkage after 24 hrs by brightfield inverted light microscopic analysis; format: functional, cell-based
MCF7 [4] = experiment: Induction of apoptosis in human MCF7 cells assessed as membrane blebbing after 24 hrs by brightfield inverted light microscopic analysis; format: functional, cell-based
MCF7 [5] = experiment: Induction of apoptosis in human MCF7 cells assessed as formation of floating cells after 24 hrs by brightfield inverted light microscopic analysis; format: functional, cell-based
A549 [6] = experiment: Induction of apoptosis in human A549 cells assessed as cell shrinkage after 24 hrs by brightfield inverted light microscopic analysis; format: functional, cell-based
A549 [7] = experiment: Induction of apoptosis in human A549 cells assessed as membrane blebbing after 24 hrs by brightfield inverted light microscopic analysis; format: functional, cell-based
A549 [8] = experiment: Induction of apoptosis in human A549 cells assessed as formation of floating cells after 24 hrs by brightfield inverted light microscopic analysis; format: functional, cell-based
MCF7 [9] = experiment: Induction of apoptosis in human MCF7 cells assessed as nuclear fragmentation after 24 hrs by DAPI staining-based fluorescence microscopic analysis; format: functional, cell-based
Summary of the method: (§2)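 Cells plated on glass coverslips and treated for 24 h, then fixed. Permeabilised with 0.2% Triton X-100 for 10 min at room temperature. DAPI applied for 3 min under a coverslip. Nuclei inspected by fluorescence microscopy for condensed chromatin and fragmentation, against untreated cells.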

A549 [10] = experiment: Induction of apoptosis in human A549 cells assessed as nuclear fragmentation after 24 hrs by DAPI staining-based fluorescence microscopic analysis; format: functional, cell-based; summary of the method: as §2
MCF7 [11] = experiment: Induction of apoptosis in human MCF7 cells by acridine orange/ethidium bromide staining-based fluorescence microscopic analysis; format: functional, cell-based
Summary of the method: (§3)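 Treated cells collected and washed in PBS (pH 7.2). Stained with a 1:1 AO/EtBr mixture (each dye […] in water) and held 2 min. Washed twice in PBS and viewed by fluorescence microscopy at 400× with 480 nm excitation. Green intact-membrane cells distinguished from orange/red membrane-damaged cells.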

MCF7 [12] = experiment: Induction of apoptosis in human MCF7 cells assessed as nuclear condensation by acridine orange/ethidium bromide staining-based fluorescence microscopic analysis; format: functional, cell-based; summary of the method: as §3
MCF7 [13] = experiment: Induction of apoptosis in human MCF7 cells assessed as damaged cell membranes by acridine orange/ethidium bromide staining-based fluorescence microscopic analysis; format: functional; summary of the method: as §3
A549 [14] = experiment: Induction of apoptosis in human A549 cells by acridine orange/ethidium bromide staining-based fluorescence microscopic analysis; format: functional, cell-based; summary of the method: as §3
MCF7 [15] = experiment: Induction of apoptosis in human MCF7 cells assessed as chromatin condensation after 24 hrs by DAPI staining-based fluorescence microscopic analysis; format: functional, cell-based; summary of the method: as §2

IC50 (MCF7 [1]) [µM] | IC50 (A549 [2]) [µM] | SMILES | Activity (MCF7 [1]) | Activity (A549 [2]) | Activity (MCF7 [3]) | Activity (MCF7 [4]) | Activity (MCF7 [5]) | Activity (A549 [6]) | Activity (A549 [7]) | Activity (A549 [8]) | Activity (MCF7 [9]) | Activity (A549 [10]) | Activity (MCF7 [11]) | Activity (MCF7 [12]) | Activity (MCF7 [13]) | Activity (A549 [14]) | Activity (MCF7 [15])
19 | 18 | Cc1ccc2[nH]c3c(c2c1)CC[C@]1(C3=O)[C@@H](c2ccccc2)[C@@H](c2ccccc2)N[C@@]12C(=O)Nc1ccccc12 | Dose-dependent effect | Dose-dependent effect | inactive | inactive | inactive | inactive | inactive | inactive | Active | inactive | inactive | inactive | inactive | inactive | Active
19 | 18 | COc1ccc([C@H]2[C@@H](c3ccccc3)N[C@@]3(C(=O)Nc4ccccc43)[C@]23CCc2c([nH]c4ccc(Cl)cc24)C3=O)cc1 | Dose-dependent effect | Dose-dependent effect | inactive | inactive | inactive | inactive | inactive | inactive | Active | inactive | inactive | inactive | inactive | inactive | Active
18 | 20 | COc1ccc([C@H]2[C@@H](c3ccccc3)N[C@@]3(C(=O)Nc4ccccc43)[C@]23CCc2c([nH]c4ccc(C)cc24)C3=O)cc1 | Dose-dependent effect | Dose-dependent effect | inactive | inactive | inactive | inactive | inactive | inactive | Active | inactive | inactive | inactive | inactive | inactive | Active
17 | 21 | COc1ccc([C@H]2[C@@H](c3ccccc3)N[C@@]3(C(=O)Nc4ccccc43)[C@]23CCc2c([nH]c4ccccc24)C3=O)cc1 | Dose-dependent effect | Dose-dependent effect | – | – | – | – | – | – | – | – | – | – | – | – | –

The next lines start with the molecule.

SMILES | IC50 (MCF7 [1]) [µM] | IC50 (A549 [2]) [µM] | Activity (MCF7 [1]) | Activity (A549 [2]) | Activity (MCF7 [3]) | Activity (MCF7 [4]) | Activity (MCF7 [5]) | Activity (A549 [6]) | Activity (A549 [7]) | Activity (A549 [8]) | Activity (MCF7 [9]) | Activity (A549 [10]) | Activity (MCF7 [11]) | Activity (MCF7 [12]) | Activity (MCF7 [13]) | Activity (A549 [14]) | Activity (MCF7 [15])
O=C1Nc2ccccc2[C@]12N[C@H](c1ccccc1)[C@H](c1cccs1)[C@@]21CCc2c([nH]c3ccccc23)C1=O | 15 | 16 | Dose-dependent effect | Dose-dependent effect | inactive | inactive | inactive | inactive | inactive | inactive | Active | inactive | inactive | inactive | inactive | Active | –
O=C1Nc2ccccc2[C@]12N[C@H](c1ccccc1)[C@H](c1ccccc1)[C@@]21CCc2c([nH]c3ccccc23)C1=O | 15 | 17 | Dose-dependent effect | Dose-dependent effect | inactive | inactive | inactive | inactive | inactive | inactive | Active | inactive | inactive | inactive | inactive | inactive | –
Cc1ccc2[nH]c3c(c2c1)CC[C@]1(C3=O)[C@@H](c2cccs2)[C@@H](c2ccccc2)N[C@@]12C(=O)Nc1ccccc12 | 14 | 15 | Dose-dependent effect | Dose-dependent effect | Dose-dependent effect | Dose-dependent effect | Dose-dependent effect | Dose-dependent effect | Dose-dependent effect | Dose-dependent effect | Active | Active | Active | Active | Active | Active | –
O=C1Nc2ccccc2[C@]12N[C@H](c1ccccc1)[C@H](c1ccccc1)[C@@]21CCc2c([nH]c3ccc(Cl)cc23)C1=O | 18 | 15 | Dose-dependent effect | Dose-dependent effect | inactive | inactive | inactive | inactive | inactive | inactive | Active | inactive | inactive | inactive | inactive | inactive | Active
